Results as given in ChEMBL document CHEMBL4706684, “Discovering High Potent Hsp90 Inhibitors as Antinasopharyngeal Carcinoma Agents through Fragment Assembling Approach” (J Med Chem, 2021).
The source made the active and inactive calls. The calls are words filed in the database; no cut-off is given here.

Legend:
[1] = target: T1, Heat shock protein HSP 90-alpha (Homo sapiens, UniProt P07900); experiment: Binding affinity to HSP90-alpha (unknown origin) expressed in Escherichia coli BL21 by SPR assay
[2] = target: T1, Heat shock protein HSP 90-alpha; experiment: Potency index, ratio of IC50 for 17-AAG to IC50 for inhibition of HSP90-alpha (unknown origin) expressed in Escherichia coli BL21 assessed as reduction in ATPase activity in presence of PEP, NADH and ATP by pyruvate kinase/lactic dehydrogenase based coupled enzyme assay
In short: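 The reaction was started with 2 μM Hsp90 at 37 °C and followed as the decrease in absorbance at 340 nm. Compounds were added to the reaction mixture, with 17-AAG as reference.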

HEK-293T = experiment: Cytotoxicity in HEK293T cells assessed as reduction in cell viability up to 20 uM incubated for 48 hrs by MTT assay; assay type: cell-based; conditions: human
CNE-2 [3] = experiment: Induction of apoptosis in human CNE-2 cells assessed as Bcl-XL degradation at 20 to 500 nM incubated for 24 hrs by immunoblot analysis; assay type: functional, cell-based; conditions: dose 20-500 nM
In short: (§1)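 CNE2 cells (RPMI 1640, 10% FBS, 37 °C, 5% CO₂) were incubated with inhibitor for 24 h, then lysed in RIPA buffer on ice for 30 min. Lysates were run on 8–12% SDS-PAGE and transferred to PVDF. Membranes were blocked with 5% milk and probed with primary antibodies overnight, then HRP secondaries. Detection was by chemiluminescence with actin as loading control.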

CNE-2 [4] = experiment: Induction of apoptosis in human CNE-2 cells assessed as reduction in HER2 protein level at 500 nM incubated for 24 hrs by immunoblot analysis; assay type: functional, cell-based; in short: as §1
[5] = target: T1, Heat shock protein HSP 90-alpha; experiment: Inhibition of HSP90-alpha in human CNE-2 cells assessed as reduction in PKB protein levels at 70 nM incubated for 24 hrs in presence of HSP90-beta siRNA by immunoblot analysis; assay type: cell-based
CNE-2 [6] = experiment: Antitumor activity against human CNE-2 cells xenografted in nu/nu mouse assessed as induction of tumor size shrinkage at 1 mg/kg, po for 32 days; assay type: functional, organism-based; conditions: time 32.0 day
CNE-2 [7] = experiment: Antitumor activity against human CNE-2 cells xenografted in nu/nu mouse assessed as inhibition of tumor growth at 1 mg/kg, ip for 32 days; assay type: functional, organism-based; conditions: time 32.0 day
[8] = Oral bioavailability in Kunming mouse at 2 mg/kg measured up to 6 hrs by HPLC analysis; assay type: ADME, organism-based; conditions: in vivo
In short: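 Male Kunming mice, 9–11 weeks old, about 23 g, four per group, were given a single 2 mg/kg dose intravenously or orally. Blood was sampled at 0, 10, 15, 30 min and 1, 2, 4, 6 h. For each sample, 40 μL plasma was deproteinized with 200 μL acetonitrile and centrifuged 10 min at 12 000 rpm before analysis.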

[9] = target: T1, Heat shock protein HSP 90-alpha; experiment: Inhibition of HSP90-alpha (unknown origin) expressed in Escherichia coli BL21 assessed as reduction in ATPase activity in presence of PEP, NADH and ATP by pyruvate kinase/lactic dehydrogenase based coupled enzyme assay
[10] = Binding affinity to HSP90-alpha L107G mutant (unknown origin) expressed in Escherichia coli BL21 by SPR assay; design: species or system Homo sapiens
In short: (§2)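 SPR on a Biacore T200 at 25 °C with running buffer PBST (PBS pH 7.4, 0.005% Tween-20). Protein at 20 μg/mL in 10 mM sodium acetate pH 5.0 was immobilized on a CM5 chip, which was equilibrated overnight in PBST. Inhibitor serially diluted from 10 μM was injected at 30 μL/min with 120 s contact and 120 s dissociation.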

[11] = Binding affinity to HSP90-alpha T184G mutant (unknown origin) expressed in Escherichia coli BL21 by SPR assay; design: species or system Homo sapiens; in short: as §2
CNE-2 [12] = experiment: Induction of apoptosis in human CNE-2 cells assessed as viable cells level at 20 nM incubated for 12 hrs by Annexin-V/FITC staining based FACS analysis (reference value: 96.7%); assay type: cell-based; conditions: read-out: Activity
In short: (§3)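 CNE2 cells (RPMI 1640 with 10% FBS) were seeded at 5 × 10⁴ cells per well. After 24 h they were treated with compound in 0.05% DMSO for 12 h. Cells were then washed twice with PBS, pelleted, and stained in binding buffer with Annexin V-FITC and PI for flow cytometry.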

CNE-2 [13] = experiment: Induction of apoptosis in human CNE-2 cells assessed as necrosis cells level at 20 nM incubated for 12 hrs by Annexin-V/FITC staining based FACS analysis (reference value: 1.45%); assay type: cell-based; conditions: cne-2, 12 h, 0.02 µM
CNE-2 [14] = experiment: Induction of apoptosis in human CNE-2 cells assessed as viable cells level at 50 nM incubated for 12 hrs by Annexin-V/FITC staining based FACS analysis (reference value: 96.7%); assay type: cell-based; conditions: read-out: Activity; in short: as §3
CNE-2 [15] = experiment: Induction of apoptosis in human CNE-2 cells assessed as early apoptosis cells level at 50 nM incubated for 12 hrs by Annexin-V/FITC staining based FACS analysis (reference value: 1.45%); assay type: cell-based; conditions: cne-2, 12 h, 0.05 µM
CNE-2 [16] = experiment: Induction of apoptosis in human CNE-2 cells assessed as viable cells level at 100 nM incubated for 12 hrs by Annexin-V/FITC staining based FACS analysis (reference value: 96.7%); assay type: cell-based; conditions: read-out: Activity; in short: as §3
CNE-2 [17] = experiment: Induction of apoptosis in human CNE-2 cells assessed as late apoptosis cells level at 100 nM incubated for 12 hrs by Annexin-V/FITC staining based FACS analysis (reference value: 1.45%); assay type: cell-based; conditions: cne-2, 12 h, 0.1 µM
CNE-2 [18] = experiment: Induction of apoptosis in human CNE-2 cells assessed as early apoptosis cells level at 200 nM incubated for 12 hrs by Annexin-V/FITC staining based FACS analysis (reference value: 1.45%); assay type: cell-based; conditions: cne-2, 12 h, 0.2 µM
CNE-2 [19] = experiment: Induction of apoptosis in human CNE-2 cells assessed as late apoptosis cells level at 200 nM incubated for 12 hrs by Annexin-V/FITC staining based FACS analysis (reference value: 1.45%); assay type: cell-based; conditions: cne-2, 12 h, 0.2 µM
CNE-2 [20] = experiment: Induction of apoptosis in human CNE-2 cells assessed as necrosis cells level at 200 nM incubated for 12 hrs by Annexin-V/FITC staining based FACS analysis (reference value: 1.45%); assay type: cell-based; conditions: cne-2, 12 h, 0.2 µM
CNE-2 [21] = experiment: Induction of apoptosis in human CNE-2 cells assessed as necrosis cells level at 500 nM incubated for 12 hrs by Annexin-V/FITC staining based FACS analysis (reference value: 1.45%); assay type: cell-based; conditions: cne-2, 12 h, 0.5 µM
CNE-2 [22] = experiment: Induction of apoptosis in human CNE-2 cells assessed as early apoptosis cells level at 70 nM incubated for 12 hrs by Annexin-V/FITC staining based FACS analysis (reference value: 3.1%); assay type: cell-based; conditions: cne-2, 12 h, 0.07 µM
CNE-2 [23] = experiment: Induction of apoptosis in human CNE-2 cells overexpressing HSP90 assessed as late apoptosis cells level at 70 nM incubated for 12 hrs by Annexin-V/FITC staining based FACS analysis (reference value: 2.18%); assay type: cell-based; conditions: cne-2, 12 h, 0.07 µM
CNE2 (Homo sapiens) = experiment: Induction of apoptosis in human CNE2 cells at 70 nM incubated for 12 hrs in presence of HSP90-beta siRNA by Annexin-V/FITC staining based FACS analysis; conditions: cne2, 12 h, 0.07 µM

For `CC(C)(C)c1ccc(Cn2cc(-c3cc(O)c(O)c(O)c3)nn2)cc1`, the Kd [1] was 0.063 µM, the Ratio IC50 [2] was 5 and the Activity (HEK-293T) was “Non-Toxic”. The Activity (CNE-2 [3]) was “Active”, the Activity (CNE-2 [4]) was “Active” and the inhibition [5] was “inactive”. The Activity (CNE-2 [6]) was “Active”, the TGI (CNE-2 [7]) was “Active” and the bioavailability [8] was 12%. It also gave an IC50 [9] of 0.16 µM, a Kd [10] of 29.1 µM and a Kd [11] of 81.4 µM. It also gave a viability at 0.02 µM (CNE-2 [12]) of 93.6%, an Activity (CNE-2 [13]) of 0.17% and a viability at 0.05 µM (CNE-2 [14]) of 77.2%. It also gave an Activity (CNE-2 [15]) of 7.17%, a viability at 0.1 µM (CNE-2 [16]) of 78.6% and an Activity (CNE-2 [17]) of 15.6%. For the same molecule, the Activity (CNE-2 [18]) was 13%, the Activity (CNE-2 [19]) was 11.6% and the Activity (CNE-2 [20]) was 0.3%. It also gave an Activity (CNE-2 [21]) of 0.96%, an Activity (CNE-2 [22]) of 13.7% and an Activity (CNE-2 [23]) of 1.28%. The Activity (CNE2 (Homo sapiens)) was “Non-Toxic”.
